These results are taken from the array DNA melting data of Ke et al. (doi:10.1101/2024.01.08.574731).

Series [1] can be described thus: melting temperature; fluorescence melt of hairpins on a sequencing array, two-state fit, raised by 9.35 °C to match UV melts. Conditions: sodium 0.088 M. Summed up:
(§1)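 Two-state fits, bootstrapped, provided melting temperature and folding enthalpy from Cy3 fluorescence normalised to pre-quench Cy3 and to control constructs. Library hairpins with annealed Cy3 and quencher oligos were imaged on a sequenced MiSeq flow cell in 50 mM Na-HEPES pH 8.0, 25 mM NaCl, at 2.5 °C intervals up to 60 °C. Four replicates were combined with inverse-variance weighting. A 9.35 °C upward shift was applied to fitted temperatures to match UV melts.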

Series [2] can be described thus: folding enthalpy; higher = less favourable; fluorescence melt of hairpins on a sequencing array, two-state fit. Particulars: sodium 0.088 M. Summed up:
as §1

Regarding GGAAGAGGAAACTTTTCC ((((.((....)).)))), the Tm in series [1] amounted to 32.8 °C. Further, the folding enthalpy in series [2] is -15.8 kcal/mol.
On to GGAAGCGAAAGCTGATCC ((((((....)))..))), for which the Tm in series [1] came to 36.9 °C. Also, the folding enthalpy in series [2] was -12.4 kcal/mol.
Consider GGAAGCGGAAACACTTCC (((((.(....).))))), for which the Tm in series [1] came to 44.3 °C. For the same sequence, the folding enthalpy in series [2] was -32.9 kcal/mol.
For the sequence GGAAGCGGAAACGCTCCC ((.((((....)))).)), the Tm in series [1] came to 52.4 °C. Further, the folding enthalpy in series [2] is -19.8 kcal/mol.
In the same order, the values of GGAAGGCGAAAGCCATCC (((.(((....))).))) are 53.3 °C and -21.1 kcal/mol.
GGAAGTACGAAAGTATCC (((..(((....)))))): the Tm in series [1] is 23.4 °C. For the same sequence, the folding enthalpy in series [2] is -11.1 kcal/mol.
As to GGAAGTGAAAACTTCC ((((((....)))))), in series [1], the Tm worked out at 56.4 °C. Also, the folding enthalpy in series [2] was -37.3 kcal/mol.
For the sequence GGAAGTGGAAACATTTCC ((((.((....)).)))), the Tm in series [1] turned out to be 40.3 °C. For the same sequence, in series [2], the folding enthalpy was -27.9 kcal/mol.
For GGAATAGGAAACTGTTCC ((((.((....)).)))), in series [1], the Tm amounted to 42.9 °C. Besides, in series [2], the folding enthalpy is -33 kcal/mol.
In the case of GGAATCGAAAGATATCC ((((((....))).))), the Tm in series [1] amounted to 29.1 °C. In addition, the folding enthalpy in series [2] is -13.4 kcal/mol.
With GGAATCGAAAGATTCTCC ((((((....)))..))), the Tm in series [1] is 44.4 °C. For the same sequence, the folding enthalpy in series [2] was -13.5 kcal/mol.
In the case of GGAATCGGAAACAATTCC (((((.(....).))))), the Tm in series [1] was 32.6 °C. The folding enthalpy in series [2] is -27.8 kcal/mol.
GGAATCGGAAACGATTCC (((((((....))))))): the Tm in series [1] was determined as 66.1 °C. Also, the folding enthalpy in series [2] is -43.2 kcal/mol.
On to GGAATGAAAATTCC (((((....))))), for which, in series [1], the Tm was determined as 44.3 °C. The folding enthalpy in series [2] was -22.3 kcal/mol.
In the same order, the values of GGAATGTCGAAAGACTCC (((..(((....)))))) are 32.6 °C and -14.3 kcal/mol.
Take GGAATTCGAAAGAAATCC (((.(((....))).))): the Tm in series [1] stood at 39.5 °C. Further, in series [2], the folding enthalpy is -30.5 kcal/mol.
With GGAATTCGAAAGAAGTCC (((.(((....))).))), in series [1], the Tm is 49.2 °C. Moreover, the folding enthalpy in series [2] is -37.5 kcal/mol.
Take GGACAAGAAATTGTCC ((((((....)))))): the Tm in series [1] was 55.3 °C. Besides, the folding enthalpy in series [2] was -37.4 kcal/mol.
With GGACAAGGAAACTTGCCC ((.((((....)))).)), the Tm in series [1] was determined as 43 °C. In series [2], the folding enthalpy was -20.3 kcal/mol.
GGACACCCGAAAGGGTCC (((..(((....)))))): in series [1], the Tm came to 40.9 °C. In addition, the folding enthalpy in series [2] was -11.5 kcal/mol.
With GGACACCGAAAGGTTTCC (((.(((....))).))), in series [1], the Tm came to 48.2 °C. Further, the folding enthalpy in series [2] is -32.8 kcal/mol.
As for GGACACGAAAGTGCTCC ((((((....))).))), the Tm in series [1] was found to be 50.1 °C. The folding enthalpy in series [2] is -22.5 kcal/mol.
For GGACACGAAAGTGTCTCC ((((((....)))..))), the Tm in series [1] was 53.8 °C. The folding enthalpy in series [2] was -9.39 kcal/mol.
For the sequence GGACACGAAAGTGTTTCC ((((((....)))..))), the Tm in series [1] was 38 °C. Besides, in series [2], the folding enthalpy was -11.5 kcal/mol.
Consider GGACAGCGAAAGCTTTCC (((.(((....))).))), for which the Tm in series [1] worked out at 48.3 °C. The folding enthalpy in series [2] is -29.6 kcal/mol.
Turning to GGACAGGGAAACCTATCC (((.(((....))).))), the Tm in series [1] came out at 32.6 °C. In series [2], the folding enthalpy was -19.3 kcal/mol.
GGACATCGAAAGATATCC (((.(((....))).))): the Tm in series [1] came out at 38 °C. Besides, the folding enthalpy in series [2] was -29.8 kcal/mol.
Consider GGACATGGAAACACGTCC ((((.((....)).)))), for which the Tm in series [1] came to 42.7 °C. Further, in series [2], the folding enthalpy is -30 kcal/mol.
Regarding GGACATGGAAACATGTCC (((((((....))))))), the Tm in series [1] amounted to 64.7 °C. The folding enthalpy in series [2] is -44.6 kcal/mol.
With GGACATGGAAACGTGTCC (((((.(....).))))), the Tm in series [1] turned out to be 52.6 °C. For the same sequence, in series [2], the folding enthalpy was -45.1 kcal/mol.
Turning to GGACCACGAAAGTGTCC (((.(((....)))))), in series [1], the Tm worked out at 56.1 °C. Moreover, the folding enthalpy in series [2] is -22 kcal/mol.
The like results for GGACCACGAAAGTGTTCC (((.(((....))).))) were, in that order, 49.4 °C and -24.8 kcal/mol.
For GGACCAGGAAACTAGTCC ((((.((....)).)))), the Tm in series [1] is 36.4 °C. Besides, the folding enthalpy in series [2] was -26.9 kcal/mol.
For GGACCCGAAAGGGCGTCC ((((((....)))..))), the Tm in series [1] was 49.1 °C. The folding enthalpy in series [2] is -16.7 kcal/mol.
Consider GGACCCGAAAGGGCTTCC ((((((....)))..))), for which the Tm in series [1] is 40.6 °C. The folding enthalpy in series [2] was -17 kcal/mol.
In the case of GGACCCGAAAGGGGTTCC ((((((....)))..))), the Tm in series [1] was 48.3 °C. Moreover, the folding enthalpy in series [2] is -15 kcal/mol.
In the same order, the values of GGACCCGAAAGGGTTCC ((((((....))).))) are 59.7 °C and -16.8 kcal/mol.
Regarding GGACCCGGAAACAGGCCC ((.((.(....).)).)), the Tm in series [1] amounted to 29 °C. Moreover, in series [2], the folding enthalpy was -16.9 kcal/mol.
Turning to GGACCGCGAAAGCGTTCC (((.(((....))).))), the Tm in series [1] was 53.1 °C. Moreover, the folding enthalpy in series [2] was -20.9 kcal/mol.
In the same order, the values of GGACCGGGAAACCGATCC (((.(((....))).))) are 48 °C and -35.7 kcal/mol.
As for GGACGACGAAAGTCATCC (((.(((....))).))), the Tm in series [1] was found to be 48.8 °C. In addition, the folding enthalpy in series [2] was -23.5 kcal/mol.
Consider GGACGACGAAAGTCTCC (((.(((....)))))), for which the Tm in series [1] amounted to 47 °C. Further, the folding enthalpy in series [2] was -27.1 kcal/mol.
Turning to GGACGAGGAAACCCGTCC (((((.(....).))))), the Tm in series [1] was 54.2 °C. For the same sequence, the folding enthalpy in series [2] was -39.1 kcal/mol.
As for GGACGCGAAAGCGACTCC ((((((....)))..))), in series [1], the Tm worked out at 46.2 °C. Besides, the folding enthalpy in series [2] was -11.6 kcal/mol.
The like results for GGACGCGAAAGCGCTCC ((((((....))).))) were, in that order, 54.9 °C and -20.5 kcal/mol.
For GGACGCGAAAGCGGTTCC ((((((....)))..))), the Tm in series [1] is 45.7 °C. The folding enthalpy in series [2] is -11.6 kcal/mol.
Regarding GGACGCGAAAGCGTTTCC ((((((....)))..))), the Tm in series [1] stood at 36.4 °C. The folding enthalpy in series [2] was -9.28 kcal/mol.
GGACGCGGAAACACGCCC ((.((.(....).)).)): in series [1], the Tm came to 34.3 °C. Moreover, in series [2], the folding enthalpy is -18.9 kcal/mol.
For GGACGCGGAAACGCATCC (((.(((....))).))), the Tm in series [1] was 48.9 °C. For the same sequence, the folding enthalpy in series [2] is -26.3 kcal/mol.
As to GGACGCGGAAACGCGCCC ((.((((....)))).)), the Tm in series [1] is 61.8 °C. Further, the folding enthalpy in series [2] is -18.6 kcal/mol.
The like results for GGACGCTCGAAAGAGTCC (((..(((....)))))) were, in that order, 46.5 °C and -22.1 kcal/mol.
Turning to GGACGGCCGAAAGGCTCC (((..(((....)))))), in series [1], the Tm was 34.1 °C. In series [2], the folding enthalpy is -10.8 kcal/mol.
In the same order, the values of GGACGGCGAAAGCCTCC (((.(((....)))))) are 53.5 °C and -16.4 kcal/mol.
Consider GGACGGTCGAAAGACTCC (((..(((....)))))), for which, in series [1], the Tm is 29.5 °C. In addition, the folding enthalpy in series [2] is -12.2 kcal/mol.
Take GGACGTCGAAAGACTTCC (((.(((....))).))): the Tm in series [1] worked out at 48.1 °C. In series [2], the folding enthalpy is -29.9 kcal/mol.
